In the library only some 2.9% were active in any assay of this set; here they are far more common.
VIM-2 inh = inhibitors of Pseudomonas aeruginosa VIM-2 metallo-beta-lactamase. purified VIM-2, nitrocefin hydrolysis, epi-absorbance fluorescence. inhibition, % at 5.6 µM. 0.89% of 290,000 active. AID 1527;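 active means inhibition above the mean of all tested compounds plus 3 SD, cutoff set per screening run, cut at about 7.5% in these data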;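 further: red hydrolysis product quenches plate fluorescence so inhibitors raise well fluorescence; 0% = enzyme with DMSO and 100% = DMSO without enzyme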
NALP1 yeast inh = inhibitors of NALP1 inflammasome in yeast | 0.61% of 280,000 active | S. cerevisiae NALP1/ASC/caspase-1 growth, X-gal OD620, 72 h | inhibition, % at 10 µM; in the data active means inhibition mostly above about 24%, no sharp cut-off; inactive means mostly below about 32%
SUMO Mot1 rescue = inhibitors of SUMOylation pathway: yeast Mot1-301 growth rescue; S. cerevisiae Mot1-301 growth rescue, ATP luminescence, 38.5C; percent above DMSO median, 100 means doubled; 1% of 320,000 active; growth rescue, % at 18.8 µM;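 active means every valid replicate shows activation above 250% relative to neutral control wells; inactive means the rest, any valid replicate at or below 250%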;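 further: OY570 slx delta 5 strain wells were the positive control but not used for scaling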
IMP-1 inhibitor = inhibitors of Pseudomonas aeruginosa IMP-1 metallo-beta-lactamase. purified IMP-1, nitrocefin hydrolysis, epi-absorbance fluorescence. inhibition, % at 5.6 µM. 0.45% of 290,000 active. AID 1556;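 active means inhibition above the mean plus 3 SD of all compounds in the same screening run, cut at about 4.5% in these data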;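 further: 0% = IMP-1 with DMSO and 100% = DMSO wells lacking enzyme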
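system = purified recombinant IMP-1 beta-lactamase | amount = 0.2 nM IMP-1, as dispensed | medium = HEPES buffer pH 7.1 with ZnSO4 and Brij 35 | times = 25 °C, 15 min preincubation, 25 min reaction | detection = plate fluorescence quenching by hydrolysis product, ex 480/em 530 nm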
PolyA inh = blocks polyadenylation in yeast reporter cells; S. cerevisiae SKY197-pL101 polyadenylation reporter, beta-gal luminescence; efflux-impaired pdr1/pdr3 knockout yeast; score 100 = 6 SD above DMSO; activity score, % at 12 µM; 0.02% of 300,000 active; AID 1875;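 active means lowest replicate activity score at least 50, where 100 means six control SD above control mean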;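 further: yeast exposed to compound for 9 h at 30 °C; higher score means more reporter readthrough which indicates perturbed polyadenylation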
NLRP3 yeast inh = inhibitors of NALP3 inflammasome in yeast; Yeast reconstituted NLRP3/ASC/caspase-1, beta-gal luminescence, 24 h; inhibition, % at 10 µM; 0.39% of 330,000 active; AID 2825;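 active means inhibition of 50% or more; inactive means inhibition below 50%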;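 further: plate controls were induced DMSO wells for no effect and uninduced yeast grown without galactose for full effect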
* = called active by the depositor; · = not tested or not shown; + = active, no number.

SMILES | VIM-2 inh | NALP1 yeast inh | SUMO Mot1 rescue | IMP-1 inhibitor | PolyA inh | NLRP3 yeast inh
O=S(=O)(c1ccc(F)cc1)N1CCN(CC(O)COCC2CCCO2)CC1 (stereo not drawn) | · | · | · | · | · | 10
CC(=O)c1ccc(NC(=O)c2cccc(NC(=O)c3ccccc3)c2)cc1 | -1 | 13 | 5 | 7.2* | 3 | 14
CCc1ccc(NC(=O)CSc2nc(=O)n3cc(C)ccc3n2)cc1 | · | · | -9 | · | -3 | 8
CC(=O)NC(NC(=S)Nc1ccc(C)cc1C)C(Cl)(Cl)Cl (stereo not drawn) | -3 | · | -9 | -2 | -2 | -8
O=C(c1cc2ccccc2oc1=O)N(Cc1ccc2c(c1)OCO2)Cc1ccco1 | -2 | 8 | -8 | 6.5* | 3 | -10
C(=N\Nc1nc(N2CCCC2)nc(N2CCCC2)n1)/c1ccncc1 | -4 | -1 | -4 | -4 | 4 | 10
COc1ccc(S(=O)(=O)c2c(N)n(Cc3ccco3)c3nc4ccccc4nc23)cc1 | 5 | 2 | -22 | 5.6* | 4 | -4
COCc1cc(C)c(C#N)c(=S)[nH]1 | 0 | 4 | -10 | -3 | -19 | 16
COc1ccc(N(C)C(=O)c2cc3c(Cl)nc4ccccc4c3s2)cc1 | -2 | 22 | -11 | -5 | -32 | 6
CCn1cc(C(=O)Nc2ncccc2O)c(=O)c2cc(F)c(N3CCN(C(=O)c4ccco4)CC3)cc21 | 1 | -10 | 7 | 8.0* | 16 | 14
CCN(CC)CCCNC(=O)c1cc2c(-c3cccc(OC)c3)nn(C)c2s1 | 8 | 20 | 5 | -5 | 5 | 10
Cc1c(OCC(=O)NCCCN2CCOCC2)ccc2c(-c3ccccc3)cc(=O)oc12 | 1 | 19 | 8 | -2 | 4 | 17
O=C1C(Nc2ccccc2)=C/C(=N/S(=O)(=O)c2cccs2)c2ccccc21 | -3 | 54 | -36 | -3 | -53 | ·
CCOc1ccccc1NC(=O)CSc1ccccc1 | -4 | 27* | -4 | -1 | -33 | 26
O=C(CCN1C(=O)C2CC=C(Cl)CC2C1=O)NC1CCCCC1 (stereo not drawn) | -2 | 42* | -7 | -5 | -8 | 2
CCN(Cc1ccccc1)Cc1ccc(OCc2ccccc2)cc1 | 0 | 38* | 25 | -1 | -9 | 41
N#Cc1nccnc1S(=O)(=O)c1cccs1 | 0 | 23* | 361* | -1 | -32 | 46
CCNc1nc(NCC)nc(OCCOC(C)=O)n1 | 2 | -134 | 112 | 4.9* | -1 | 4
CCCCOC(=O)n1c(SCC(=O)N(CC)CC)nc2ccccc21 | -8 | 1 | 9 | -5 | -7 | 36
COc1cc2c(cc1OC)C(c1ccc(-c3ccc(Cl)cc3Cl)o1)=NCC2 | 3 | 20 | 43 | 0 | -6 | 27
O=C(O)CN1C(=O)/C(=C\c2cccc(OC(=O)c3ccco3)c2)SC1=S | 6 | 17 | 417* | 2 | -9 | 1
CCOc1ccc(-c2c(C#N)c(N)nc3c2c(=O)n(C)c(=O)n3C)cc1OC | -2 | -3 | -7 | 7.6* | 5 | 2
O=C(Nc1ccc(-c2cc3ccccc3oc2=O)c(Cl)c1)c1cccnc1 | -3 | 33* | -12 | -2 | -6 | 25
CC(NC(=O)C(C)N1c2cccc3cccc(c23)S1(=O)=O)c1ccccc1 (stereo not drawn) | 0 | 6 | 75 | 3 | -4 | 12
CN(C)[C@@H]1C(=O)C(C(=O)NCN2CCCC2)=C(O)[C@@]2(O)C(=O)C3=C(O)c4c(O)cccc4[C@@](C)(O)C3CC12 (stereo partly drawn) | 4 | 8 | · | 5.7* | · | ·
SMILES | VIM-2 inh | NALP1 yeast inh | SUMO Mot1 rescue | IMP-1 inhibitor | PolyA inh | NLRP3 yeast inh
N#CCCNS(=O)(=O)c1ccc(C(=O)OCCCOC(=O)c2ccc(S(=O)(=O)NCCC#N)cc2)cc1 | -1 | 6 | -26 | -1 | 5 | 14
COc1cccc(NC(=O)COC(=O)Cc2ccc(Cl)cc2)c1 | 0 | 30* | -14 | -1 | 20 | 9
Clc1ccc(SCCOCCN2CCc3ccccc3C2)cc1 | 0 | 22 | 270* | -1 | -11 | 39
O=C(c1ccccc1)c1ccc(OCCCN2CCCC2)cc1 | -2 | 33 | + | -5 | -5 | 4
NC(=O)c1cc(-c2csc(NCCc3ccccc3)n2)ccc1O | 0 | 10 | -25 | 5.0* | 2 | 26
CCNS(=O)(=O)c1ccc(CCC(=O)NCc2ccc3c(c2)OCO3)cc1 | -1 | · | 14 | 0 | 18 | 15
COc1ccccc1NC(NC(=O)c1ccccn1)C(Cl)(Cl)Cl (stereo not drawn) | 0 | 23 | -7 | 0 | -9 | -5
CCCCOc1ccc(CC2CCC(=O)NC2=O)cc1 (stereo not drawn) | -2 | 4 | + | -3 | -10 | 37
COc1ccc(-c2cc(C(=O)OCC(=O)c3c(N)n(C)c(=O)n(C)c3=O)c3ccccc3n2)cc1 | -2 | -8 | · | -2 | -26 | 2
CC(C)n1cc(CN2CCC(Oc3ccc(C(=O)N4CCCC4)cc3)CC2)cn1 | -1 | 7 | -4 | -1 | -1 | 11
O=C(Nc1cccc(Cl)c1)c1cccc(N2C(=O)C3CC=CCC3C2=O)c1 (stereo not drawn) | 1 | 9 | -6 | 18* | 8 | 8
CC(=O)c1cccc(NC(=O)CCN2C(=O)C3C4CCC(C4)C3C2=O)c1 (stereo not drawn) | 0 | 16 | -19 | 0 | 2 | -10
O=P(Cc1nnco1)(c1ccccc1)c1ccccc1 | -4 | -2 | 340* | -4 | -2 | 15
COc1ccccc1C1NC(=O)NC(C)=C1C(=O)Nc1cccc(C)c1C (stereo not drawn) | 0 | 7 | 4 | 5.0* | 0 | 4
O=C(CNS(=O)(=O)c1ccc(Br)s1)N1CCN(c2ccc(F)cc2)CC1 | 0 | 11 | 20 | -3 | 2 | 8

Screens deposited in PubChem by several laboratories.
